Measurements reported in PMC9643156 (Acta Pharmaceutica Sinica. B, 2022).

Legend:
[1] = tested on: LNCaP, 22RV1 and LNCaP-ENZR cells; experiment: Viability screen of 197 compounds in PCa cells; assay type: cell-based; details: 20 μmol/L, 72 h, 22RV1, LNCaP-ENZR cells
[2] = tested on: 22RV1 orthotopic xenografts; experiment: 22RV1 orthotopic xenografts; assay type: in vivo, BALB/c-nude mice; details: LLU-206 25 mg/kg i.v.; ENZ 10 mg/kg p.o.
How it was run: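 Mice aged 6–8 weeks carried 22RV1 tumours implanted orthotopically in the prostate. Tumour growth was followed by bioluminescence imaging and analysed as average fluorescence values, n = 6 per group. Relative tumour weight was recorded at the end. Paraffin-embedded tumours were H&E-stained and stained for Ki-67 by IHC; Ki-67 and necrotic area were quantified by image analysis. Data are mean ± SEM, one-way ANOVA with Tukey.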

[3] = tested on: LNCaP-ENZR xenografts; experiment: LNCaP-ENZR subcutaneous xenografts; assay type: in vivo, NOD-SCID mice; details: LLU-206 10, 25 mg/kg via tail vein; ENZ 10 mg/kg by gavage

Compound: CNC(=O)c1ccc(N2C(=S)N(c3cnc(C#N)c(C(F)(F)F)c3)C(=O)C23CCC3)cc1F [ARN-509, apalutamide]
- anti-PCa activity / inhibition of proliferation in the viability screen [1]: no significant inhibition

Compound: CNC(=O)c1ccc(N2C(=S)N(c3ccc(C#N)c(C(F)(F)F)c3)C(=O)C2(C)C)cc1F [ENZ, Enzalutamide]
- growth of 22RV1 orthotopic xenografts [2]: exhibited resistance
- antitumor activity in LNCaP-ENZR xenografts (tumor volume, tumor weight, serum PSA) [3]: completely resistant

Compound: CC(O)c1cc(C(=O)N[C@@H](C)Cn2ccc(-c3ccc(C#N)c(Cl)c3)n2)[nH]n1 (stereo partly shown) [ODM-201, darolutamide]
- anti-PCa activity / inhibition of proliferation in the viability screen [1]: no significant inhibition
